Consider 28 compounds from ChEMBL document CHEMBL2062524, “Synthesis, cytotoxicity of new 4-arylidene curcumin analogues and their multi-functions in inhibition of both NF-κB and Akt signalling” (Eur J Med Chem, 2012).

Assay [1] concerns MCF7. The assay can be described thus: Antiproliferative activity against human MCF7 cells after 48 hrs by SRB assay. Format: functional, cell-based. Conditions: MCF7, 48 h. In a few lines: (§1)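 SRB assay on cells in RPMI-1640 with 2 mM glutamine, 10% FBS and penicillin/streptomycin at 37 °C and 5% CO2. Seeded at 5000 cells/well and grown 24 h, then compounds added in triplicate (DMSO 0.5% final) for 48 h. Fixed with TCA at 4 °C for 1 h, stained with SRB, dye dissolved in 10 mM Tris pH 10.4, OD read at 515 nm. IC50 from nonlinear dose-response fit; experiments run at least twice.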

Assay [2] is described as follows: Inhibition of TNFalpha-induced NF-kappaB translocation in human A549 cells incubated at 37 degC for 30 mins by high content analysis based immunofluorescence assay. Format: cell-based. The conditions noted are these: A549, 0.5 h. In a few lines: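 A549 cells at 2000/well grown 24 h, then compound added in duplicate (DMSO 0.5% final) for 30 min at 37 °C. Stimulated with TNFα at 10 ng/mL final for 30 min, then fixed with 4% paraformaldehyde and permeabilized with Triton X-100. Stained with anti-p65 and DyLight 488 secondary plus Hoechst, imaged on ArrayScan. Nuclear minus cytoplasmic intensity, background-subtracted, given as % of TNFα-only control. IC50 from this; repeated at least twice.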

Assay [3] concerns SW480. Nature of the assay: Antiproliferative activity against human SW480 cells after 48 hrs by SRB assay. Format: functional, cell-based. Conditions: SW480, 48 h. In a few lines:
as §1

Assay [4] is described as follows: Antiproliferative activity against human CNE2 cells after 48 hrs by SRB assay. Format: functional, cell-based. The conditions noted are these: CNE-2, 48 h. In a few lines: as §1
A general note: Sulforhodamine B stains cellular protein and so reports cell mass.

For assay [5], the system named is HepG2. Nature of the assay: Antiproliferative activity against human HepG2 cells after 48 hrs by SRB assay. Format: functional, cell-based. The conditions noted are these: HepG2, 48 h. In a few lines:
as §1

In assay [6] the test system is A549. Nature of the assay: Antiproliferative activity against human A549 cells after 48 hrs by SRB assay. Format: functional, cell-based. The conditions noted are these: A549, 48 h. In a few lines: as §1

The structures appear in SMILES notation.

One may read the IC50 as the point on the concentration scale where inhibition reaches its midpoint. On to `COc1ccc(OC)c(/C=C/C(=O)C(=Cc2ccc(O)c(F)c2)C(=O)/C=C/c2cc(OC)ccc2OC)c1`, for which the 50% inhibitory concentration (IC50) came to 460 nM in assay [1]; 3010 nM in assay [2]; 510 nM in assay [3]; 380 nM in assay [4]; 220 nM in assay [5]; 220 nM in assay [6].

For `COc1cc(C=C(C(=O)/C=C/c2cccc(OC)c2OC)C(=O)/C=C/c2cccc(OC)c2OC)cc(Br)c1O`, the IC50 was 360 nM in assay [1]; 5530 nM in assay [2]; 260 nM in assay [3]; 220 nM in assay [4]; 240 nM in assay [5]; 200 nM in assay [6].

Consider `COc1ccc(/C=C/C(=O)C(=Cc2ccc(O)c(OC)c2)C(=O)/C=C/c2ccc(OC)cc2OC)c(OC)c1`, for which the concentration for half-maximal inhibition (IC50) in assay [1] came to 2140 nM; in assay [2], 10400 nM; in assay [3], 1520 nM; in assay [4], 970 nM; in assay [5], 510 nM; in assay [6], 590 nM.

As for `COc1cccc(/C=C/C(=O)C(=Cc2ccc(F)cc2)C(=O)/C=C/c2cccc(OC)c2OC)c1OC`, the half-maximal inhibitory concentration (IC50) in assay [1] amounted to 1830 nM; in assay [2] it was 1720 nM; in assay [3], 1040 nM; in assay [4], 610 nM; in assay [5] it was 580 nM; in assay [6], 340 nM.

On to `COc1cccc(/C=C/C(=O)C(=Cc2ccc(O)c(F)c2)C(=O)/C=C/c2cccc(OC)c2OC)c1OC`, for which the half-inhibitory concentration (IC50) in assay [1] is 300 nM; in assay [2] it was 5250 nM; in assay [3] it was 330 nM; in assay [4], 260 nM; in assay [5] it was 220 nM; in assay [6], 200 nM.

Take `COc1cc(OC)c(/C=C/C(=O)C(=Cc2ccc(O)c(OC)c2)C(=O)/C=C/c2c(OC)cc(OC)cc2OC)c(OC)c1`: the IC50 is 1880 nM in assay [1]; above 50000 nM in assay [2]; 1490 nM in assay [3]; 1350 nM in assay [4]; 670 nM in assay [5]; 580 nM in assay [6].

`COc1ccc(C=C(C(=O)/C=C/c2cccc(OC)c2OC)C(=O)/C=C/c2cccc(OC)c2OC)cc1OC`: the concentration for half-maximal inhibition (IC50) came to 560 nM in assay [1]; 1670 nM in assay [2]; 410 nM in assay [3]; 280 nM in assay [4]; 200 nM in assay [5]; 170 nM in assay [6].

Turning to `COc1ccc(/C=C/C(=O)C(=Cc2cc(Br)c(O)c(OC)c2)C(=O)/C=C/c2ccc(OC)cc2OC)c(OC)c1`, the IC50 in assay [1] is 2600 nM; in assay [2], above 50000 nM; in assay [3], 1480 nM; in assay [4] it was 1780 nM; in assay [5], 1190 nM; in assay [6] it was 1090 nM.

In the case of `COc1ccc(OC)c(/C=C/C(=O)C(=Cc2ccc(O)c(OC)c2)C(=O)/C=C/c2cc(OC)ccc2OC)c1`, the IC50 in assay [1] amounted to 400 nM; in assay [2], 2650 nM; in assay [3] it was 410 nM; in assay [4] it was 340 nM; in assay [5], 340 nM; in assay [6] it was 190 nM.

For the compound `COc1cccc(/C=C/C(=O)C(=Cc2cc(OC)c(OC)c(OC)c2)C(=O)/C=C/c2cccc(OC)c2OC)c1OC`, the IC50 in assay [1] amounted to 840 nM; in assay [2] it was 1320 nM; in assay [3], 650 nM; in assay [4] it was 400 nM; in assay [5], 220 nM; in assay [6], 230 nM.

As to `COc1cc(OC)c(/C=C/C(=O)C(=Cc2cc(OC)c(O)c(OC)c2)C(=O)/C=C/c2c(OC)cc(OC)cc2OC)c(OC)c1`, the IC50 was 1030 nM in assay [1]; above 50000 nM in assay [2]; 980 nM in assay [3]; 680 nM in assay [4]; 510 nM in assay [5]; 340 nM in assay [6].

Turning to `COc1ccc(/C=C/C(=O)C(=Cc2cc(OC)c(O)c(OC)c2)C(=O)/C=C/c2ccc(OC)cc2OC)c(OC)c1`, the IC50 was found to be 970 nM in assay [1]; 3930 nM in assay [2]; 850 nM in assay [3]; 850 nM in assay [4]; 320 nM in assay [5]; 300 nM in assay [6].

Regarding `COc1cc(OC)c(/C=C/C(=O)C(=Cc2ccc(O)c(F)c2)C(=O)/C=C/c2c(OC)cc(OC)cc2OC)c(OC)c1`, the half-maximal inhibitory concentration (IC50) in assay [1] was 3180 nM; in assay [2], above 50000 nM; in assay [3], 1950 nM; in assay [4], 1580 nM; in assay [5] it was 810 nM; in assay [6] it was 1060 nM.

On to `COc1cccc(C=C(C(=O)/C=C/c2cccc(OC)c2OC)C(=O)/C=C/c2cccc(OC)c2OC)c1OC`, for which the half-maximal inhibitory concentration (IC50) in assay [1] was 520 nM; in assay [2], 2390 nM; in assay [3], 590 nM; in assay [4], 400 nM; in assay [5], 230 nM; in assay [6], 320 nM.

As to `COc1ccc(C=C(C(=O)/C=C/c2cccc(OC)c2OC)C(=O)/C=C/c2cccc(OC)c2OC)cc1O`, the IC50 in assay [1] was 310 nM; in assay [2], 1260 nM; in assay [3] it was 320 nM; in assay [4] it was 220 nM; in assay [5], 270 nM; in assay [6], 270 nM.

With `COc1ccc(/C=C/C(=O)/C=C(O)/C=C/c2ccc(OC)cc2OC)c(OC)c1`, the half-inhibitory concentration (IC50) was above 50000 nM in assay [1]; above 50000 nM in assay [2]; above 50000 nM in assay [3]; above 50000 nM in assay [4]; 10400 nM in assay [5]; 44700 nM in assay [6].

Turning to `COc1ccc(OC)c(/C=C/C(=O)/C=C(O)/C=C/c2cc(OC)ccc2OC)c1`, the concentration for half-maximal inhibition (IC50) in assay [1] was above 50000 nM; in assay [2], above 50000 nM; in assay [3], 15600 nM; in assay [4], 14700 nM; in assay [5], 5560 nM; in assay [6] it was 16300 nM.

Consider `COc1cc(OC)c(/C=C/C(=O)/C=C(O)/C=C/c2c(OC)cc(OC)cc2OC)c(OC)c1`, for which the IC50 is above 50000 nM in assay [1]; above 50000 nM in assay [2]; above 50000 nM in assay [3]; above 50000 nM in assay [4]; 16500 nM in assay [5]; above 50000 nM in assay [6].

Consider `COc1cc(OC)c(C=C(C(=O)/C=C/c2cccc(OC)c2OC)C(=O)/C=C/c2cccc(OC)c2OC)c(OC)c1`, for which the 50% inhibitory concentration (IC50) in assay [1] is 720 nM; in assay [2], above 50000 nM; in assay [3], 840 nM; in assay [4], 630 nM; in assay [5], 300 nM; in assay [6], 630 nM.

Consider `COc1cccc(/C=C/C(=O)/C=C(O)/C=C/c2cccc(OC)c2OC)c1OC`, for which the IC50 is above 50000 nM in assay [1]; above 50000 nM in assay [2]; 12000 nM in assay [3]; 12800 nM in assay [4]; 12900 nM in assay [5]; 11500 nM in assay [6].

For `COc1cccc(/C=C/C(=O)C(=Cc2ccc(OC)c(OC)c2OC)C(=O)/C=C/c2cccc(OC)c2OC)c1OC`, the IC50 was found to be 380 nM in assay [1]; 1630 nM in assay [2]; 560 nM in assay [3]; 410 nM in assay [4]; 240 nM in assay [5]; 260 nM in assay [6].

As for `COc1ccc(OC)c(/C=C/C(=O)C(=Cc2ccc(OC)c(O)c2)C(=O)/C=C/c2cc(OC)ccc2OC)c1`, the IC50 in assay [1] came out at 990 nM; in assay [2], 1780 nM; in assay [3], 1120 nM; in assay [4], 730 nM; in assay [5] it was 470 nM; in assay [6] it was 390 nM.

Turning to `COc1ccc(OC)c(/C=C/C(=O)C(=Cc2cc(OC)c(O)c(OC)c2)C(=O)/C=C/c2cc(OC)ccc2OC)c1`, the IC50 in assay [1] was found to be 430 nM; in assay [2] it was 950 nM; in assay [3], 500 nM; in assay [4] it was 450 nM; in assay [5], 210 nM; in assay [6], 190 nM.

As to `COc1cc(C=C(C(=O)/C=C/c2cccc(OC)c2OC)C(=O)/C=C/c2cccc(OC)c2OC)cc(OC)c1O`, the IC50 was 460 nM in assay [1]; 2620 nM in assay [2]; 420 nM in assay [3]; 300 nM in assay [4]; 210 nM in assay [5]; 240 nM in assay [6].

As for `COc1ccc(/C=C/C(=O)C(=Cc2ccc(O)c(F)c2)C(=O)/C=C/c2ccc(OC)cc2OC)c(OC)c1`, the IC50 in assay [1] amounted to 5450 nM; in assay [2], 23000 nM; in assay [3], 3350 nM; in assay [4], 2830 nM; in assay [5], 1760 nM; in assay [6], 2070 nM.

As for `COc1cc(OC)c(/C=C/C(=O)C(=Cc2cc(Br)c(O)c(OC)c2)C(=O)/C=C/c2c(OC)cc(OC)cc2OC)c(OC)c1`, the 50% inhibitory concentration (IC50) in assay [1] was 1460 nM; in assay [2], above 50000 nM; in assay [3], 1450 nM; in assay [4], 1320 nM; in assay [5], 660 nM; in assay [6], 730 nM.

As to `COc1cc(/C=C/C(=O)CC(=O)/C=C/c2ccc(O)c(OC)c2)ccc1O` [CURCUMIN], the IC50 in assay [1] stood at 15700 nM; in assay [2], 21400 nM; in assay [3], 10200 nM; in assay [4], 5760 nM; in assay [5] it was 20700 nM; in assay [6], 11600 nM.

Consider `COc1ccc(OC)c(/C=C/C(=O)C(=Cc2ccc(OC)c(OC)c2)C(=O)/C=C/c2cc(OC)ccc2OC)c1`, for which the IC50 came out at 850 nM in assay [1]; 14400 nM in assay [2]; 560 nM in assay [3]; 550 nM in assay [4]; 260 nM in assay [5]; 400 nM in assay [6].
